Reference: ChEMBL document CHEMBL4024804 (J Med Chem, 2018)
pIC50: −log10 of the molar value. Activity calls are given as the source filed them. The calls are words filed in the database; no cut-off is given here.

Columns and labels:
M14 = experiment: Cytotoxicity against human M14 cells after 72 hrs by MTS assay; format: functional, cell-based; details: M14, 72 h
Method in brief: (§1)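 Melanoma cells grown in DMEM with 10% FBS and seeded at 1800–3500 cells per well, then incubated overnight. Cells treated for 72 h with 10 concentrations from 0.03 nM to 1 μM, with DMSO vehicle, in four replicates. MTS added for at least 1 h at 37 °C and absorbance read at 490 nm. IC50 obtained by nonlinear regression.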

RPMI-7951 = experiment: Cytotoxicity against human RPMI7951 cells after 72 hrs by MTS assay; format: functional, cell-based; details: RPMI-7951, 72 h; method in brief: as §1
A-375 [1] = experiment: Cytotoxicity against human A375 cells after 72 hrs by MTS assay; format: functional, cell-based; details: A-375, 72 h; method in brief: as §1
Homo sapiens [2] = species: Homo sapiens; experiment: Inhibition of tubulin polymerization in human WM164 cells assessed as decrease in polymeric tubulin filaments at 100 nM after 18 hrs using DAPI by immunofluorescence-based confocal microscopic method; format: cell-based
Method in brief: (§2)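 WM164 cells on glass coverslips (125 000 cells/well), incubated overnight, treated 18 h with 100 nM compound or DMSO vehicle. Stained with anti-α-tubulin and Alexa Fluor 647 anti-mouse IgG, mounted in DAPI-containing medium, and imaged by confocal microscopy.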

Homo sapiens [3] = species: Homo sapiens; experiment: Inhibition of tubulin polymerization in human WM164 cells assessed as increase in cytoplasmic soluble tubulin levels at 100 nM after 18 hrs using DAPI by immunofluorescence-based confocal microscopic method; format: cell-based; method in brief: as §2
PC-3 [4] = experiment: Cytotoxicity against human PC3 cells after 72 hrs by MTS assay; format: functional, cell-based; details: PC-3, 72 h
Method in brief: (§3)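 Cells treated 72 h at 10 concentrations, 0.03 nM–1 μM, n = 4. MTS read at 490 nm; IC50 by nonlinear regression. RI = resistant IC50 / parental IC50.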

DU-145 = experiment: Cytotoxicity against human DU145 cells after 72 hrs by MTS assay; format: functional, cell-based; details: DU-145, 72 h; method in brief: as §3
[5] = Cytotoxicity against human DU145-TxR cells after 72 hrs by MTS assay; format: functional, cell-based; method in brief: as §3
Homo sapiens [6] = species: Homo sapiens; experiment: Inhibition of tubulin polymerization in human WM164 cells assessed as fragmentation of microtubules at 100 nM after 18 hrs using DAPI by immunofluorescence-based confocal microscopic method; format: cell-based; method in brief: as §2
[7] = Resistance index, ratio of IC50 for human DU145-TxR cells to IC50 for human DU145 cells; format: functional; method in brief: as §3
[8] = Cytotoxicity against human PC3-TxR cells after 72 hrs by MTS assay; format: functional, cell-based; method in brief: as §3
[9] = Resistance index, ratio of IC50 for human PC3-TxR cells to IC50 for human PC3 cells; format: functional
Method in brief: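 Cells were treated 72 h with 10 concentrations from 0.03 nM to 1 μM, four replicates, A490 read. IC50 by nonlinear regression. RI = IC50 resistant / IC50 parental.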

Liver = experiment: Half life in human liver microsomes by UPLC-MS analysis; format: ADME, microsome
Method in brief: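 Compound at 10 mM in DMSO diluted into human liver microsomes (0.6381 mg/mL protein) in 0.1 M potassium phosphate pH 7.4 with EDTA. NADPH regenerating system added, incubated at 37 °C for 0–4 h in triplicate. Quenched with cold acetonitrile containing warfarin as internal standard, analysed by UPLC–MS SIR. ke from log-linear regression; t1/2 = ln 2/ke.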

PC3-TxR [10] = experiment: Antitumor activity against human PC3-TxR cells xenografted in nude mouse assessed as decrease in tumor weight at 15 mg/kg, ip administered every other day for 3 weeks; format: functional, organism-based
Method in brief: (§4)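 Paclitaxel-resistant PC-3/TxR, kept drug-free at least 1 week beforehand, implanted subcutaneously (2.5 × 10^6 cells with Matrigel) in nude mice. Randomized at ~100 mm3 (n = 7). Dosing ip every other day in 2:1 PEG300/PBS. Volume by caliper (a × b2 × 0.5) three times weekly, tumors weighed at end. One-way ANOVA with Dunnett's test versus vehicle.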

Mus musculus = experiment: Toxicity in nude mouse xenografted with human PC3-TxR cells assessed as decrease in body weight at 15 mg/kg, ip administered every other day for 2 weeks; format: organism-based; details: in vivo, 336 h
PC-3 [11] = experiment: Antitumor activity against human PC3 cells xenografted in nude mouse assessed as decrease in tumor volume at 15 mg/kg, ip administered every other day for 3 weeks; format: functional, organism-based
Method in brief: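 PC-3 cells (2.5 × 10^6) with Matrigel injected subcutaneously in dorsal flank of nude mice. At ~100 mm3, randomized (n = 8). Dosing ip every other day in 2:1 PEG300/PBS; vehicle PEG300/PBS 1:1. Caliper volume a × b2 × 0.5 three times weekly.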

A-375 [12] = experiment: Antitumor activity against human A375 cells xenografted in nude mouse assessed as tumor growth inhibition at 15 mg/kg, ip administered every other day for 2 weeks relative to control; format: functional; details: A-375, ip, 336 h, read-out: TGI
Method in brief: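 Nude mice 6–8 weeks old; 2 × 10^6 A375 cells in FBS-free medium with Matrigel injected sc into dorsal flank. At about 100 mm3 mice were randomized, n = 8. Drug in 2:1 PEG300/PBS given ip every other day. Volume measured by caliper three times weekly (a × b2 × 0.5).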

PC3-TxR [13] = experiment: Antitumor activity against human PC3-TxR cells xenografted in nude mouse assessed as decrease in tumor volume at 15 mg/kg, ip administered every other day for 3 weeks; format: functional, organism-based; method in brief: as §4
A-375 [14] = experiment: Induction of apoptosis in human A375 cells xenografted in nude mouse assessed as increase in cleaved caspase-3 levels at 15 mg/kg, ip administered every other day for 2 weeks by immunohistochemical analysis; format: functional, organism-based
Method in brief: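 Formalin-fixed, paraffin-embedded A375 xenograft tumors from mice dosed ip every other day (2:1 PEG300/PBS). Serial sections immunostained with rabbit anti-cleaved caspase 3 antibody by the ABC-DAB method.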

Compound | pIC50 (M14) | pIC50 (RPMI-7951) | pIC50 (A-375 [1]) | further results
COc1cc(N(C)c2nc(Cl)nc3ncccc23)cc(OC)c1OC | < 6.00 | < 6.00 | < 6.00 | 
CN(c1ccc2c(c1)OCO2)c1nc(Cl)nc2ncccc12 | 6.78 | 6.75 | 6.79 | 
COc1ccc2c(c1)OCCN2c1nc(Cl)nc2ncccc12 | 6.57 | 6.39 | 6.65 | 
COc1ccc2c(n1)CCCN2c1nc(Cl)nc2ncccc12 | < 6.00 | < 6.00 | < 6.00 | 
COc1ccc2c(c1)C(=O)CCN2c1nc(Cl)nc2ncccc12 | < 6.00 | < 6.00 | < 6.00 | 
CC(=O)O[C@@]12CO[C@@H]1C[C@H](O)[C@@]1(C)C(=O)[C@H](O)C3=C(C)[C@@H](OC(=O)[C@H](O)[C@@H](NC(=O)OC(C)(C)C)c4ccccc4)C[C@@](O)([C@@H](OC(=O)c4ccccc4)[C@H]21)C3(C)C [DOCETAXEL ANHYDROUS] |  |  |  | inhibition (Homo sapiens [2]): inactive; inhibition (Homo sapiens [3]): inactive; pIC50 (PC-3 [4]): 9.30; pIC50 (DU-145): 10.00; pIC50 [5]: 6.45; inhibition (Homo sapiens [6]): inactive; Ratio IC50 [7]: >3523; pIC50 [8]: 7.55; Ratio IC50 [9]: 55.8
COc1ccc2c(c1)CCCN2c1nc(Cl)nc2ncn(C)c12 | 7.39 | 7.23 | 7.40 | 
COc1ccc2c(c1)CCCN2c1nc(C)nc2onc(C)c12 | 7.73 | 7.75 | 7.79 | t1/2 (Liver): 51.6 min
CC(=O)O[C@H]1C(=O)[C@@]2(C)[C@H]([C@H](OC(=O)c3ccccc3)[C@]3(O)C[C@H](OC(=O)[C@H](O)[C@@H](NC(=O)c4ccccc4)c4ccccc4)C(C)=C1C3(C)C)[C@]1(OC(C)=O)CO[C@@H]1C[C@@H]2O [PACLITAXEL] |  |  |  | Activity (PC3-TxR [10]): inactive; Activity (Mus musculus): Toxic; Activity (PC-3 [11]): Active; inhibition in vivo at 15 mg/kg (A-375 [12]): 76.5%; pIC50 (PC-3 [4]): 8.43; pIC50 [5]: < 6.00; Activity (PC3-TxR [13]): inactive; Activity (A-375 [14]): Active; pIC50 [8]: 6.96
